In ChEMBL document CHEMBL1165947, “Synthesis and antitumor activity of 2,5-bis(3'-indolyl)-furans and 3,5-bis(3'-indolyl)-isoxazoles, nortopsentin analogues” (Bioorg Med Chem, 2010):
≈ marks a conversion by molar mass, not a printed value.

Experiments:
[1] = system: IGROV-1; experiment: Growth inhibition of human IGROV1 cells; format: functional
[2] = Cytotoxicity against human PC3M cells after 4 days by modified propidium iodide staining-based fluorescence assay; format: functional, cell-based; conditions: PC-3M, 96 h
Summary of the method: (§1)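 Cells cultured in RPMI 1640 with 10% fetal calf serum and 0.1 mg/mL gentamicin at 37 °C, 5% CO2. Cells from exponential cultures were trypsinized and plated at 4.000-20.000 cells/well by line. After 24 h recovery, compounds were added at five log-spaced concentrations (highest 100 μg/mL) for 4 days. Proliferation was read as DNA content with aqueous propidium iodide (7 μg/ml), fluorescence ex 530/em 620 nm. Points were run in triplicate.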

[3] = system: DU-145; experiment: Cytotoxicity against human DU145 cells after 4 days by modified propidium iodide staining-based fluorescence assay; format: functional, cell-based; conditions: DU-145, 96 h; summary of the method: as §1
[4] = system: SF-268; experiment: Cytotoxicity against human SF268 cells after 4 days by modified propidium iodide staining-based fluorescence assay; format: functional, cell-based; conditions: SF-268, 96 h; summary of the method: as §1
[5] = system: OVCAR-4; experiment: Growth inhibition of human OVCAR4 cells; format: functional
Summary of the method: (§2)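 Values come from the NCI in vitro disease-oriented human tumor cell screen. GI50 is the concentration giving 50% growth inhibition of tumor cells; pGI50 is its −log molar form.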

[6] = system: OVCAR-3; experiment: Growth inhibition of human OVCAR-3 cells; format: functional; summary of the method: as §2
[7] = system: OVCAR-8; experiment: Growth inhibition of human OVCAR8 cells; format: functional; summary of the method: as §2
[8] = system: T47D; experiment: Growth inhibition of human T47D cells; format: functional; summary of the method: as §2
[9] = system: SK-OV-3; experiment: Growth inhibition of human SKOV3 cells; format: functional; summary of the method: as §2
[10] = system: LOX IMVI; experiment: Growth inhibition of human LOXIMVI cells; format: functional
[11] = Cytotoxicity against human LXFA 289L cells after 4 days by modified propidium iodide staining-based fluorescence assay; format: functional, cell-based; conditions: 96 h; summary of the method: as §1
[12] = Cytotoxicity against human UXF 1138L cells after 4 days by modified propidium iodide staining-based fluorescence assay; format: functional, cell-based; conditions: 96 h; summary of the method: as §1
[13] = system: SW-620; experiment: Growth inhibition of human SW620 cells; format: functional; summary of the method: as §2
[14] = system: EKVX; experiment: Growth inhibition of human EKVX cells; format: functional
[15] = system: MOLT-4; experiment: Growth inhibition of human MOLT4 cells; format: functional; summary of the method: as §2
[16] = system: OVCAR-3; experiment: Cytotoxicity against human OVCAR-3 cells after 4 days by modified propidium iodide staining-based fluorescence assay; format: functional, cell-based; conditions: OVCAR-3, 96 h; summary of the method: as §1
[17] = system: A549; experiment: Cytotoxicity against human A549 cells after 4 days by modified propidium iodide staining-based fluorescence assay; format: functional, cell-based; conditions: A549, 96 h; summary of the method: as §1
[18] = system: T-24; experiment: Cytotoxicity against human T24 cells after 4 days by modified propidium iodide staining-based fluorescence assay; format: functional, cell-based; conditions: T-24, 96 h; summary of the method: as §1
[19] = system: HCT-116; experiment: Growth inhibition of human HCT116 cells; format: functional
[20] = system: PANC-1; experiment: Cytotoxicity against human PANC1 cells after 4 days by modified propidium iodide staining-based fluorescence assay; format: functional, cell-based; conditions: PANC-1, 96 h; summary of the method: as §1
[21] = system: MCF7; experiment: Growth inhibition of human MCF7 cells; format: functional; summary of the method: as §2
[22] = system: SN12C; experiment: Growth inhibition of human SN12C cells; format: functional; summary of the method: as §2
[23] = system: SK-MEL-28; experiment: Growth inhibition of human SK-MEL-28 cells; format: functional; summary of the method: as §2
[24] = system: Malme-3M; experiment: Growth inhibition of human MALME-3M cells; format: functional; summary of the method: as §2
[25] = Cytotoxicity against human 1752L cells after 4 days by modified propidium iodide staining-based fluorescence assay; format: functional, cell-based; conditions: 96 h; summary of the method: as §1
[26] = system: SR; experiment: Growth inhibition of human SR cells; format: functional; summary of the method: as §2
[27] = system: CWR22R; experiment: Cytotoxicity against human 22Rv1 cells after 4 days by modified propidium iodide staining-based fluorescence assay; format: functional, cell-based; conditions: 22Rv1, 96 h; summary of the method: as §1
[28] = system: COLO 205; experiment: Growth inhibition of human COLO205 cells; format: functional
[29] = Cytotoxicity against human GXF251L cells after 4 days by modified propidium iodide staining-based fluorescence assay; format: functional, cell-based; conditions: GXF 251L, 96 h; summary of the method: as §1
[30] = system: MCF7; experiment: Cytotoxicity against human MCF7 cells after 4 days by modified propidium iodide staining-based fluorescence assay; format: functional, cell-based; conditions: MCF7, 96 h; summary of the method: as §1
[31] = system: HCT-116; experiment: Cytotoxicity against human HCT116 cells after 4 days by modified propidium iodide staining-based fluorescence assay; format: functional, cell-based; conditions: HCT-116, 96 h; summary of the method: as §1
[32] = system: HT-29; experiment: Growth inhibition of human HT-29 cells; format: functional
[33] = system: UACC-257; experiment: Growth inhibition of human UACC257 cells; format: functional; summary of the method: as §2
[34] = system: SNB-75; experiment: Growth inhibition of human SNB75 cells; format: functional; summary of the method: as §2
[35] = system: CCRF-CEM; experiment: Growth inhibition of human CCRF-CEM cells; format: functional
[36] = system: MDA-MB-231; experiment: Growth inhibition of human MDA-MB-231 cells; format: functional; summary of the method: as §2
[37] = system: A498; experiment: Growth inhibition of human A498 cells; format: functional
[38] = system: DU-145; experiment: Growth inhibition of human DU145 cells; format: functional
[39] = system: SF-268; experiment: Growth inhibition of human SF268 cells; format: functional; summary of the method: as §2
[40] = system: TK-10; experiment: Growth inhibition of human TK10 cells; format: functional; summary of the method: as §2
[41] = system: OVCAR-5; experiment: Growth inhibition of human OVCAR5 cells; format: functional; summary of the method: as §2
[42] = system: HL-60(TB); experiment: Growth inhibition of human HL-60(TB) cells; format: functional
Summary of the method: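 Values come from the NCI in vitro disease-oriented human tumour cell line screen, not from this lab's propidium iodide assay. GI50 is the concentration giving 50% inhibition of net cell growth, also reported as pGI50, the −log of that molar concentration.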

Q: For COc1ccc2c(c1)c(-c1ccc(-c3cn(C)c4ccc(OC)cc34)o1)cn2C, which GI50 [1] is on record?
A: 29.6 µM

Q: And the IC50 [2]?
A: 4.1 mg/L (≈ 10.6 µM)

Q: What about the IC50 [3] of the same molecule?
A: > 100 mg/L

Q: What about the IC50 [4] of the same molecule?
A: 35.1 mg/L (≈ 90.8 µM)

Q: And the GI50 [5]?
A: 2.06 µM

Q: And the GI50 [6]?
A: 8.51 µM

Q: What about the GI50 [7] of the same molecule?
A: 8.02 µM

Q: What about the GI50 [8] of the same molecule?
A: 2.72 µM

Q: What about the GI50 [9] of the same molecule?
A: > 100 µM

Q: And the GI50 [10]?
A: 10.4 µM

Q: What about the IC50 [11] of the same molecule?
A: > 100 mg/L

Q: And the IC50 [12]?
A: 13.7 mg/L (≈ 35.5 µM)

Q: And the GI50 [13]?
A: 4.55 µM

Q: And the GI50 [14]?
A: 5.48 µM

Q: What about the GI50 [15] of the same molecule?
A: > 100 µM

Q: And the IC50 [16]?
A: 4.2 mg/L (≈ 10.9 µM)

Q: And the IC50 [17]?
A: 9.6 mg/L (≈ 24.8 µM)

Q: What about the IC50 [18] of the same molecule?
A: > 100 mg/L

Q: What about the GI50 [19] of the same molecule?
A: 8.8 µM

Q: What about the IC50 [20] of the same molecule?
A: 6.4 mg/L (≈ 16.6 µM)

Q: And the GI50 [21]?
A: 17.3 µM

Q: And the GI50 [22]?
A: 21.6 µM

Q: What about the GI50 [23] of the same molecule?
A: 14 µM

Q: And the GI50 [24]?
A: 52.8 µM

Q: What about the IC50 [25] of the same molecule?
A: 77.4 mg/L (≈ 200 µM)

Q: What about the GI50 [26] of the same molecule?
A: 1.63 µM

Q: And the IC50 [27]?
A: 33.7 mg/L (≈ 87.2 µM)

Q: What about the GI50 [28] of the same molecule?
A: 5.13 µM

Q: And the IC50 [29]?
A: 3.8 mg/L (≈ 9.83 µM)

Q: And the IC50 [30]?
A: 6.2 mg/L (≈ 16 µM)

Q: And the IC50 [31]?
A: 50.4 mg/L (≈ 130 µM)

Q: What about the GI50 [32] of the same molecule?
A: 22 µM

Q: And the GI50 [33]?
A: 27 µM

Q: And the GI50 [34]?
A: 13.6 µM

Q: What about the GI50 [35] of the same molecule?
A: 6.46 µM

Q: What about the GI50 [36] of the same molecule?
A: 4.2 µM

Q: What about the GI50 [37] of the same molecule?
A: > 100 µM

Q: And the GI50 [38]?
A: > 100 µM

Q: What about the GI50 [39] of the same molecule?
A: 9.25 µM

Q: And the GI50 [40]?
A: 11 µM

Q: What about the GI50 [41] of the same molecule?
A: 2.79 µM

Q: And the GI50 [42]?
A: 1.98 µM
